The nature of series [1]: Tmax in New-Zealand rabbit at 33 mg/kg dosed through vaginal administration by LC-MS/MS method. The class given is ADME, organism-based, Oryctolagus cuniculus. The settings on record: in vivo. The essentials: (§1)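 Female New Zealand rabbits received a single vaginal dose of 33 mg/kg. Drug in plasma was quantified by LC-MS/MS on a C18 column with phenacetin as internal standard. For each plasma sample (50 µL), 200 µL of internal-standard solution (200 ng/mL phenacetin in acetonitrile) was added. Samples were mixed, centrifuged at 13,000 rpm for 20 min, and the supernatant injected. The method was validated to FDA bioanalytical criteria.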

Series [2] can be described thus: AUC (0 to infinity) in New-Zealand rabbit at 33 mg/kg dosed through vaginal administration by LC-MS/MS method. The class given is ADME, organism-based, Oryctolagus cuniculus. Also on record: dose 33 mg/kg, time infinity. The settings on record: in vivo. The essentials: as §1
The nature of series [3]: Spermicidal activity in liquefied human semen assessed as reduction in motile spermatozoa incubated at 37 degC for 30 mins. The class given is functional, Sperm. The settings on record: for minimal effective concentration: Homo sapiens, Sperm, Semen, 0.5 h, read-out: MEC. An outline of the steps: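 Compounds dissolved in minimal DMSO, diluted with 0.85% saline to 1.0% test solution; liquefied human semen mixed 1:5 with test solution, vortexed 10 s; motile sperm scored by phase-contrast microscopy over 60 s in five fields. MEC = lowest concentration immobilizing 100% of sperm, still immotile after dilution with nutrient medium.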

Series [4] has as its system Trichomonas vaginalis. The series can be described thus: Anti-trichomonas activity against MTZ-resistant Trichomonas vaginalis incubated for 3 to 48 hrs by trypan blue exclusion assay. The class given is functional. An outline of the steps:
(§2)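 Trichomonas vaginalis trophozoites (5 × 10^4/L as printed) in TYM medium; DMSO stocks (100.0 mg/mL) serially diluted in TYM to 0.1 mg/mL, DMSO/TYM vehicle controls. Anaerobic incubation at 37 °C; viability checked 3–48 h by microscopy (200×) with trypan blue exclusion. MIC = lowest concentration killing all cells within 48 h.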

Series [5] has as its system Oryctolagus cuniculus. The series is described as follows: Apparent […] volume of distribution in New-Zealand rabbit at 33 mg/kg dosed through vaginal administration by LC-MS/MS method. The class given is ADME, organism-based. The conditions noted are these: in vivo. The essentials:
as §1

In a further series the test system is Cryptococcus neoformans. The series is described as follows: Antifungal activity against Cryptococcus neoformans incubated for 48 hrs by broth micro-dilution method. The class given is functional. An outline of the steps:
(§3)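 Broth microdilution per NCCLS guidelines in RPMI 1640 buffered with MOPS; starting inoculum 1–5 × 10^3 CFU/mL; plates incubated at 35 °C, MIC read after 48 h.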
Background: Dilution methods test growth across graded concentrations, often in twofold steps.

Series [6] is described as follows: Terminal half life in New-Zealand rabbit at 33 mg/kg dosed through vaginal administration by LC-MS/MS method. The class given is ADME, organism-based, Oryctolagus cuniculus. The settings on record: in vivo, read-out: beta t1/2 (converted). The essentials: as §1
A short description of series [7]: Cmax in New-Zealand rabbit at 33 mg/kg dosed through vaginal administration by LC-MS/MS method. Also on record: dose 33 mg/kg. The settings on record: in vivo. The class given is ADME, organism-based, Oryctolagus cuniculus. The essentials: as §1
Series [8] has as its system Trichomonas vaginalis. The series can be described thus: Anti-trichomonas activity against MTZ-susceptible Trichomonas vaginalis incubated for 3 to 48 hrs by trypan blue exclusion assay. The class given is functional. An outline of the steps: as §2
The next series concerns Candida albicans. The series is described as follows: Antifungal activity against Candida albicans incubated for 48 hrs by broth micro-dilution method. The class given is functional. The essentials:
as §3

A further series deals with Sporothrix schenckii. The series is described as follows: Antifungal activity against Sporothrix schenckii incubated for 48 hrs by broth micro-dilution method. The class given is functional. An outline of the steps: as §3
The next series deals with Aspergillus fumigatus. The series can be described thus: Antifungal activity against Aspergillus fumigatus incubated for 48 hrs by broth micro-dilution method. The class given is functional. The essentials:
as §3

For series [9], the system named is Oryctolagus cuniculus. The series can be described thus: Drug level in plasma of New-Zealand rabbit at 33 mg/kg dosed through vaginal administration by LC-MS/MS method. The conditions noted are these: in vivo, other. The class given is ADME, organism-based. An outline of the steps:
as §1

The nature of series [10]: Stability in simulated vaginal fluid at pH 4.2 at 200 ng/ml by LC-MS/MS method. The conditions noted are these: buffer.
The test system of the next series is Candida parapsilosis. The series can be described thus: Antifungal activity against Candida parapsilosis ATCC 22019 incubated for 48 hrs by broth micro-dilution method. The class given is functional. The settings on record: Lodderomyces parapsilosis, ATCC 22019, 48 h. An outline of the steps:
as §3

The subject of series [11] is Trichophyton mentagrophytes. The series is described as follows: Antifungal activity against Trichophyton mentagrophytes incubated for 48 hrs by broth micro-dilution method. The class given is functional. The essentials:
as §3

The subject of series [12] is Trichomonas vaginalis. The series is described as follows: Resistance index, ratio of MIC for MTZ-resistant Trichomonas vaginalis to MIC for MTZ-susceptible Trichomonas vaginalis. The class given is functional.
Series [13] can be described thus: Effect on Lactobacillus jensenii ATCC 25258 62G assessed as effect on microbial proliferation at 200 ug/ml incubated for 24 hrs. The essentials: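 L. jensenii ATCC 25258 (strain 62G) in 6% Rogosa SL broth with 0.132% acetic acid; serial compound dilutions or vehicle in triplicate, ~1000 CFU per well, 24 h at 37 °C, humidified 5% CO2; growth read as OD610, expressed relative to control = 100.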

The target of series [14] is Human immunodeficiency virus type 1 reverse transcriptase (Human immunodeficiency virus 1) (UniProt Q72547). The series is described as follows: Inhibition of HIV1 reverse transcriptase at 100 ug/ml incubated for 1 hr by ELISA method. An outline of the steps: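 Non-radioactive colorimetric ELISA: template/primer with dNTPs plus HIV-1 RT in lysis buffer ± compound (100 µg/mL), 1 h at 37 °C; RT-free buffer as negative control, nevirapine as positive control. Product captured on streptavidin plate 1 h at 37 °C, detected with anti-DIG-POD and ABTS, OD 405 nm.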
Background: ELISA stands for enzyme-linked immunosorbent assay.

The test system of another series is HeLa. The series can be described thus: Cytotoxicity against human HeLa cells assessed as reduction in cell viability at 200 ug/ml incubated for 24 hrs by MTT assay. The class given is cell-based. The essentials:
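HeLa cells seeded at 5 × 10^4 per well, exposed 24 h to compound dilutions in culture medium or vehicle control; MTT (5 mg/mL in pH 7.4 buffer) added, formazan dissolved in DMSO, absorbance read at 540 nm.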
For orientation: Tetrazolium dyes change colour on reduction, which living cells bring about.

Values after ≈ are worked out from the molar mass of the structure shown.

What is called Tmax is the time at which the peak concentration occurs. A word on the AUC(0-inf): it is the area under the concentration-time curve extrapolated to infinity. The low end stands for less exposure, the high end for more exposure. What is called MIC is the lowest concentration that inhibits growth of the organism. A higher MIC goes with weaker potency. What is called Vd/F is the volume of distribution divided by bioavailability. By Cmax is commonly meant the maximum level reached in the sampled fluid or tissue. In the case of `CCCCCCCCCc1ccc(OCCOCCOCCOCCOCCOCCOCCOCCOCCO)cc1` [NONOXYNOL 9], in series [1], the time of peak concentration (Tmax) came out at 1 h. The compound further yielded an AUC(0-inf) in series [2] of 12.9 ng·h/mL. In series [3], the MEC was 0.05%. In addition, in [3], the minimal effective concentration was 810 µM. In addition, the MIC was 122 µM (≈ 75.1 µg/mL) against Trichomonas vaginalis [4]; more than 81.2 µM in the series on Cryptococcus neoformans; 81.2 µM (≈ 50.1 µg/mL) against Trichomonas vaginalis [8]; more than 81.2 µM against Candida albicans; more than 81.2 µM in the series on Sporothrix schenckii; more than 81.2 µM with Aspergillus fumigatus. In addition, the MIC (in the series with Candida parapsilosis; in series [11]) was more than 81.2 µM throughout. Moreover, the Vd/F in the series on Oryctolagus cuniculus [5] was determined as 7931.32 L/kg. In series [6], the half-life is 1.59 h. Moreover, in [7], the maximum concentration (Cmax) was 3.66 ng/mL. In addition, in the series on Oryctolagus cuniculus [9], the Drug uptake result was “Not Active”. Also, in series [10], the Stability is more than 1 h.
A word on the inhibition: it is the drop in the measured response relative to a control, in per cent. High values mean strong suppression, low ones little suppression. As for `CCCCNC(=S)N1CCN(CCC(=O)c2ccccc2)CC1`, in [1], the Tmax worked out at 0.75 h. Besides, the AUC(0-inf) in [2] is 14.7 ng·h/mL. Further, in series [3], the MEC was 0.01%. Moreover, the minimal effective concentration in series [3] worked out at 300 µM. Besides, the MIC in the series on Trichomonas vaginalis [4] is 188 µM (≈ 62.6 µg/mL); with Cryptococcus neoformans it was 9.34 µM (≈ 3.11 µg/mL); against Trichomonas vaginalis [8] it was 46.7 µM (≈ 15.6 µg/mL); against Candida albicans, 74.8 µM (≈ 24.9 µg/mL); in the series with Sporothrix schenckii it was more than 81.2 µM; against Aspergillus fumigatus, more than 81.2 µM. Further, the MIC against Candida parapsilosis is more than 81.2 µM; in series [11], 9.34 µM (≈ 3.11 µg/mL). In [6], the half-life was 4.67 h. Moreover, the Cmax in series [7] is 4.43 ng/mL. Further, the Ratio in the series with Trichomonas vaginalis [12] was determined as 4. The Activity result (in series [13]; with HeLa) was “Non-toxic” each time. The compound further gave an inhibition in series [14] of 72.3%. In addition, in the series with Oryctolagus cuniculus [9], the Drug uptake entry is “Not Active”. Further, in series [10], the Stability was more than 1 h.
Turning to `CCCCNC(=S)N1CCN(CCC(O)c2ccccc2)CC1` (centres undefined), the MEC in series [3] is reported as 0.05%. Further, in series [3], the minimal effective concentration is 1490 µM. Moreover, the MIC with Trichomonas vaginalis [4] was 187 µM (≈ 62.6 µg/mL); with Cryptococcus neoformans, more than 81.2 µM; in the series with Trichomonas vaginalis [8] it was 46.4 µM (≈ 15.6 µg/mL); in the series with Candida albicans, more than 81.2 µM; against Sporothrix schenckii, more than 81.2 µM; against Aspergillus fumigatus it was more than 81.2 µM. For the same compound, the minimum inhibitory concentration (MIC) (with Candida parapsilosis; in series [11]) was more than 81.2 µM in each case. For the same compound, the Ratio in the series on Trichomonas vaginalis [12] is 4. Further, the Activity result (in [13]; in the series with HeLa) was “Non-toxic” throughout. In series [14], the inhibition was found to be 29.1%.
Turning to `CCCCNC(=S)N1CCN(CCC(Oc2ccc(C(F)(F)F)cc2)c2ccccc2)CC1` (centres undefined), the MEC in series [3] is reported as more than 1%. Further, the minimal effective concentration in [3] is more than 20900 µM. In addition, the MIC in the series with Trichomonas vaginalis [4] is 261 µM (≈ 125 µg/mL); against Cryptococcus neoformans, more than 81.2 µM; against Trichomonas vaginalis [8] it was 130 µM (≈ 62.6 µg/mL); in the series on Candida albicans, more than 81.2 µM; in the series on Sporothrix schenckii it was more than 81.2 µM; against Aspergillus fumigatus, more than 81.2 µM. The MIC (with Candida parapsilosis; in [11]) was more than 81.2 µM each time. Further, the Ratio in the series on Trichomonas vaginalis [12] is 2. The Activity entry (in series [13]; with HeLa) was “Non-toxic” throughout. Moreover, in [14], the inhibition is 59.6%.
Consider `OC(CCN1CCN(C(=S)NCCc2ccccc2)CC1)c1ccccc1` (centres undefined), for which the MEC in series [3] turned out to be 0.1%. For the same compound, in series [3], the minimal effective concentration was determined as 2610 µM. For the same compound, the minimal inhibitory concentration (MIC) in the series on Trichomonas vaginalis [4] is 163 µM (≈ 62.6 µg/mL); against Cryptococcus neoformans, more than 81.2 µM; with Trichomonas vaginalis [8], 40.6 µM (≈ 15.6 µg/mL); against Candida albicans, more than 81.2 µM; with Sporothrix schenckii it was more than 81.2 µM; against Aspergillus fumigatus, more than 81.2 µM. The minimal inhibitory concentration (MIC) (in the series on Candida parapsilosis; in series [11]) was more than 81.2 µM in each case. Moreover, the Ratio in the series on Trichomonas vaginalis [12] was found to be 4. Moreover, the Activity entry (in series [13]; with HeLa) was “Non-toxic” in each case. In [14], the inhibition is 45.3%.

The values are drawn from ChEMBL document CHEMBL3612038, “N-Alkyl/aryl-4-(3-substituted-3-phenylpropyl)piperazine-1-carbothioamide as dual-action vaginal microbicides with reverse transcriptase inhibition” (Eur J Med Chem, 2015).
